Data published in publication PMC5724766 (Bioorganic & medicinal chemistry, 2016).
Each block holds one compound with its values, some of them ahead of it.

How the values were obtained:
[1] = target: purified human 20S proteasome, tryptic (β2)-like activity (Homo sapiens, UniProt Q99436); assay: 20S proteasome trypsin-like; type: biochemical
Summary of the method: (§1)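 Purified human 20S proteasome (1 nM) in 50 mM Tris-HCl pH 7.5 with 0.03% SDS and 50 μM fluorogenic substrate at 37 °C: Z-LLE-AMC for caspase-like activity, Z-ARR-AMC for trypsin-like activity. Released aminomethylcoumarin read at ex 380/em 460 nm every minute for 30 min. Maximum fluorescence increase per minute gives the specific activity of each sample.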

[2] = target: purified human 20S proteasome, caspase (β1)-like activity (Homo sapiens, UniProt P28072); assay: 20S proteasome caspase-like; type: biochemical
Summary of the method: as §1

proteasome = conditions: cited from earlier work; for IC50: read-out: IC50, proteasome inhibition

IC50 [1]: > 25 µM
Structure (SMILES): Cc1cc(C)c2cc(C3=CCCCC3)c(C)nc2c1 [Compound 7, 3-Cyclohexenyl-2,5,7-trimethylquinoline]

inhibition of tryptic-like activity (in words) ([1]; purified human 20S proteasome, Suppl. Fig. S6): not the tryptic-like activity | IC50 [2]: 10.9 µM
Structure (SMILES): Cc1nc2ccc(N3CCCCC3)cc2cc1C1=CCCCC1 [Compound 25, 3-Cyclohexenyl-2-methyl-6-piperidinylquinoline]

Structure (SMILES): Nc1ccc(O)c2ncccc12 [5-AHQ, 5-amino-8-hydroxyquinoline]
IC50 (proteasome): 0.6 to 5 µM

Structure (SMILES): O=C1C(Cl)=C(Nc2ccc(S(=O)(=O)Nc3ccccn3)cc2)C(=O)c2ccccc21 [PI-083]
IC50 (proteasome): ~1 µM

Structure (SMILES): CCN(CC)CCCC(C)Nc1ccnc2cc(Cl)ccc12 (stereo not drawn) [chloroquine]
proteasome inhibitory activity (in words) (proteasome): millimolar activity
